Source: PubChem BioAssay (several laboratories)
Shown are actives, neighbours in structure and some others; about 2.6% of the full set was active somewhere.
SENP8 block-1: blocks human SENP8 cleavage of Nedd8 substrate. Q96LD8. recombinant SENP8, Nedd8 substrate fluorescence. inhibition, % at 20 µM. 360,000 tested, 0.64% active. AID 602440; in the data active = inhibition mostly above about 40%, no sharp cut-off; inactive = mostly below about 27%
SENP6 block: inhibitors of human SENP6 protease. 330,000 tested, 1.8% active. Q9GZR1. inhibition, % at 10 µM. AID 2599. Recombinant SENP6 catalytic domain, aminoluciferin luminescence;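 active = inhibition above about 50% at the single tested dose, limit read from the data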;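 note: plate controls were DMSO wells with enzyme for no effect and DMSO wells lacking enzyme for full effect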
Target sequence (Q9GZR1 628-1112 limits assumed): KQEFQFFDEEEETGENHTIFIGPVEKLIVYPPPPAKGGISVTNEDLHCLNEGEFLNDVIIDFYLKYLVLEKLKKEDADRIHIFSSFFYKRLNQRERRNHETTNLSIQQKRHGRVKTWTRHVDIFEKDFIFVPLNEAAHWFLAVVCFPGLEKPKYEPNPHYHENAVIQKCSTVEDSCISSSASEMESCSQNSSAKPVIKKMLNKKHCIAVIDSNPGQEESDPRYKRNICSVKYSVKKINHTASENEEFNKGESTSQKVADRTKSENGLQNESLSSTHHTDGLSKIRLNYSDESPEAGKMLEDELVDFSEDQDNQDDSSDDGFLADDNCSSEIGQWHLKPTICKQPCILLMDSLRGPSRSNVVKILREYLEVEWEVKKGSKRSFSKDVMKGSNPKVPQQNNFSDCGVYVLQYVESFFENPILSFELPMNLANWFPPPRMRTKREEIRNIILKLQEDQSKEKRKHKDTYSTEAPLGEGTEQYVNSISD
Platelet DG rel: modulates dense granule release in human platelets; human platelet-rich plasma, SFLLRN dense granule ATP release, luminescence; AID 1663; 300,000 tested, 0.22% active; inhibition, %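 (compounds screened at 7.5 µM in platelet-rich plasma)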;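 active = mean replicate score, as percent of positive control, at or above 50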
SENP8 block-2: blocks the human protease SENP8; 330,000 tested, 1.2% active; AID 2540; inhibition, % at 10 µM; purified SENP8, Z-RLRGG-aminoluciferin cleavage, luminescence; in the data active = inhibition above about 50%
SENP1 inh: inhibitors of human SENP1 SUMO protease catalytic domain. Q9P0U3. recombinant SENP1 catalytic domain, CyPet-SUMO1-YPet FRET cleavage. inhibition, % at 10 µM. 360,000 tested, 0.21% active. AID 624204;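 active = inhibition at least 30% at 10 µM, raw YFP signal under a set limit, fluorescence ratio 0.5 to 1.5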;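 note: 0% = enzyme with DMSO and 100% = no enzyme wells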
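Material – human SENP1 catalytic domain · Input – SENP1 enzyme, 20 pM final · Compound dosing – single concentration of 10 µM compound, 0.5% DMSO final · Timing – enzyme reaction for 50 min at room temperature, dark · Measured by – FRET fluorescence in CFP and YFP emission channels · Control set – no-enzyme wells low, DMSO-plus-enzyme wells high control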
SENP7 inh: inhibitors of human SENP7 protease; Q9BQF6; recombinant SENP7, Z-RLRGG-aminoluciferin luminescence, 40 min; inhibition, % at 5 µM; 330,000 tested, 1.5% active;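 active = inhibition above about 50% at the single test dose, limit read from the data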;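 note: plate controls were DMSO with enzyme for no effect and no enzyme buffer wells for full effect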
SENP8 conf: confirmation of human SENP8 protease inhibitors | shares compounds with SENP7 inh | Recombinant SENP8, Z-RLRGG-aminoluciferin luminescence, 60 min | inhibition, % at 12.5 µM | 6,200 tested, 40% active;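 active = mean inhibition across replicates above about 50%, limit read from the data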
SENP6 confirm: human SENP6 inhibition, confirmed; shares compounds with SENP7 inh; recombinant SENP6, Z-RLRGG-aminoluciferin luminescence; inhibition, % at 12.5 µM; 6,200 tested, 58% active
SENP7 confirm: confirmation of human SENP7 protease inhibitors | recombinant SENP7, Z-RLRGG-aminoluciferin luminescence, 40 min | 6,200 tested, 69% active | shares compounds with SENP7 inh | inhibition, % at 12.5 µM
Casp3 SENP sel: inhibits human caspase-3 in SENP selectivity test | shares compounds with SENP7 inh | purified caspase-3, Z-DEVD-aminoluciferin luminescence, 60 min | inhibition, % at 12.5 µM | 6,200 tested, 60% active | AID 488918;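 active = mean inhibition above about 50%, limit read from the data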;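 note: plate controls were enzyme with DMSO for no effect and wells without caspase-3 for full effect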
SENP luc ctr: interferes with luciferase luminescence in SENP counter-screen; Pre-incubated SENP8/Z-RLRGG-aminoluciferin, luciferase luminescence interference; inhibition, % at 12.5 µM; AID 488919; 6,200 tested, 39% active; shares compounds with SENP7 inh;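 active = mean inhibition above about 50% when retested at one dose, limit read from the data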;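 note: plate controls were DMSO wells with completed reaction for no effect and substrate without enzyme for full effect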
* = called active by the depositor; / = no result shown.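 Rule for the calls, unless noted: active = mean inhibition above about 50% in the one-dose retest (limit read from the data); inactive = the rest.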

SMILES	SENP8 block-1	SENP6 block	Platelet DG rel	SENP8 block-2	SENP1 inh	SENP7 inh	SENP8 conf	SENP6 confirm	SENP7 confirm	Casp3 SENP sel	SENP luc ctr
CCCn1nc(C(=O)OCC(=O)c2c(N)n(C)c(=O)n(C)c2=O)c2ccccc2c1=O	17	9	15	1	-2	11	/	/	/	/	/
Cc1c(C(=O)c2ccc(F)cc2F)c2ccccn2c1CCC#N	-4	58*	4	42	-47	26	11	9	-4	4	-1
COC(=O)c1ccc(-c2nc(-c3ccc(Br)o3)no2)cc1	10	0	6	-5	3	52*	-13	-7	18	16	2
O=C(O)C1CC(c2ccc(F)cc2)=NO1 (stereo not drawn)	11	-20	-4	-6	-1	6	/	/	/	/	/
Nc1ccc(-c2ncc(-c3ccccc3)o2)cc1	-346	73*	18	61*	-1	69*	74*	68*	89*	45	74*
Cc1cc(NC(=O)c2cc(-c3cccs3)on2)no1	4	-5	-1	-1	1	7	/	/	/	/	/
O=C1CC(c2ccccc2)Oc2cc(O)cc(O)c21 (stereo not drawn)	2	26	-4	36	1	17	/	/	/	/	/
CCCCOc1ccc(/C=N/NC(=S)Nc2cc(C)ccc2C)cc1	5	10	5	2	2	-2	/	/	/	/	/
Cc1ccc(CC(=O)Nc2ncc([N+](=O)[O-])s2)cc1	-175	91*	-10	88*	-14	63*	93*	93*	99*	91*	55*
CC(=Nc1ccc(C)cc1C)c1sc2ccccc2c1O	-25	78*	9	65*	-27	66*	71*	80*	91*	60*	17
CN1CCc2c(sc(NC(=O)Cc3ccccc3)c2C(N)=O)C1	-65	-20	2	-1	-29	-7	/	/	/	/	/
O=C1CCCC(=NNC(=O)c2cc3ccccc3cc2O)C1	-192	90*	/	89*	-26	88*	89*	92*	101*	93*	88*
Cc1ccc(-n2nnc(-c3nccn3C)n2)cc1	-10	84*	-8	86*	1	87*	90*	90*	100*	97*	90*
O=C(/C=C/Nc1ccc(Br)cc1F)c1ccco1	-410	95*	65*	96*	-114	98*	-2	93*	100*	86*	28
Cc1cc(/C(N)=N/OC(=O)c2ccc(Cl)cc2)no1	31	85*	11	80*	8	94*	24	86*	97*	92*	21
CC1CC(=O)N(c2ccc(NCCc3ccccc3)c([N+](=O)[O-])c2)C1=O (stereo not drawn)	36	-23	0	-16	5	0	/	/	/	/	/
CCCC(=O)Nc1cccc(-c2nc3ccccc3o2)c1	-43	-3	2	-5	-1	4	/	/	/	/	/
CCOc1ccc(C(=O)Nc2cccc(C(=O)O)c2)cc1Cl	19	95*	6	97*	-1	100*	98*	99*	102*	90*	98*
Cc1cccc(N2CC(C(=O)NCC3COc4ccccc4O3)CC2=O)c1C (stereo not drawn)	8	5	/	3	-1	9	/	/	/	/	/
CCOC(=O)Nc1ccc2nc(N3CCCCCC3)sc2c1	13	58*	2	25	1	33	31	30	69*	23	22
